Results: ChEMBL document CHEMBL1139453, “Potent inhibitors of the Plasmodium falciparum enzymes plasmepsin I and II devoid of cathepsin D inhibitory activity” (J Med Chem, 2004)

How the values were obtained:
Cathepsin D [1] = biological target: T1, Cathepsin D (Homo sapiens, UniProt P07339); experiment: Inhibitory activity against human cathepsin D
Method in brief: (§1)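 Human liver Cat D, 50 ng/mL pro-form, activated 20 min at 37 °C in 100 mM sodium acetate pH 4.5, 10% glycerol, 0.01% Tween 20. Inhibitor (tested up to 2000 nM, final DMSO 1%) added before 3 μM DABCYL-Glu-Arg-Nle-Phe-Leu-Ser-Phe-Pro-EDANS. Fluorescence rise followed 10 min. IC50 from Langmuir fit assuming competitive inhibition; Ki = IC50/(1+[S]/Km).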

Plasmepsin I = Plasmepsin I (Plasmodium falciparum, UniProt P39898); experiment: Inhibitory activity against protease plasmepsin-1 (Plm I) of Plasmodium falciparum
Method in brief: (§2)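 Plm II: 3 nM pro-enzyme, pro-sequence cleaved by 40 min room-temperature preincubation; Plm I amount matched to similar activity. Buffer 100 mM sodium acetate pH 4.5, 10% glycerol, 0.01% Tween 20. Inhibitor (up to 1500 nM Plm I, 2500 nM Plm II; 1% DMSO final), then 3 μM FRET substrate; fluorescence over 10 min. Competitive Langmuir IC50 converted to Ki via Michaelis–Menten Km.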

Plasmepsin II = Plasmepsin II (Plasmodium falciparum, UniProt P46925); experiment: Inhibitory activity against protease plasmepsin-2 (Plm II) of Plasmodium falciparum; method in brief: as §2
Plasmodium falciparum [2] = experiment: In vitro percent inhibition of Plasmodium falciparum 3D7 in human erythrocyte at 5 uM; type: functional
Method in brief: (§3)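 Synchronous P. falciparum 3D7 early trophozoites (~1% haematocrit, 1% parasitaemia) in human erythrocytes, labelled with [3H]hypoxanthine 10 μCi mL⁻¹; compound added (1–5 μM final, DMSO up to 1% v/v), 30 h at 37 °C in gassed boxes to schizont stage. Filter-harvested, β-counted; radioactivity relative to DMSO-only wells; four independent experiments per concentration.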

Cathepsin D [3] = biological target: T1, Cathepsin D; experiment: Inhibitory activity against human Cathepsin D; Range; method in brief: as §1
Plasmodium falciparum [4] = experiment: Percent inhibition for Plasmodium falciparum at 5 uM; type: functional; method in brief: as §3

Chain of Plasmepsin II (P46925 whole entry): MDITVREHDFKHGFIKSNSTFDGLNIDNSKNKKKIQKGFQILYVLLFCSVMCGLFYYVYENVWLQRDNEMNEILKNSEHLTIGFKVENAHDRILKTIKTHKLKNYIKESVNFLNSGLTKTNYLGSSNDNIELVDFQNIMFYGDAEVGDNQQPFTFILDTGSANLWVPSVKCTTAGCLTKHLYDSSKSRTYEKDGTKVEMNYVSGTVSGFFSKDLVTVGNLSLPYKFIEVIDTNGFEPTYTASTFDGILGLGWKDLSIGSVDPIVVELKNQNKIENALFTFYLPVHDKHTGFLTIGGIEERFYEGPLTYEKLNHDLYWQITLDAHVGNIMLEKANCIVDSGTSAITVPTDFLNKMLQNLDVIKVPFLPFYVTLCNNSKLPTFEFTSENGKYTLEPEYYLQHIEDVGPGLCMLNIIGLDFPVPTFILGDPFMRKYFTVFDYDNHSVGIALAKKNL
T1 sequence (P07339 65-162 limits assumed): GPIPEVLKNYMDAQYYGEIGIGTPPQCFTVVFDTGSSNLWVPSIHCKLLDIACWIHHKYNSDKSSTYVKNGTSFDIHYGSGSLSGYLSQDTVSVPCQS
T1 sequence (P07339 169-412 limits assumed): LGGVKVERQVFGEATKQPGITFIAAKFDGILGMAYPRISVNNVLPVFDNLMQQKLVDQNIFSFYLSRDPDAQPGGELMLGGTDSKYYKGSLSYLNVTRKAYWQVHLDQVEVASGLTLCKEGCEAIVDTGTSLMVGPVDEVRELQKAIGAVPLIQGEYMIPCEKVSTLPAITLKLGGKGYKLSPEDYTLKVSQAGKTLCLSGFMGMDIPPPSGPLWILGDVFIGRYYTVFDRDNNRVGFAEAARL
Chain of Plasmepsin I (P39898 whole entry): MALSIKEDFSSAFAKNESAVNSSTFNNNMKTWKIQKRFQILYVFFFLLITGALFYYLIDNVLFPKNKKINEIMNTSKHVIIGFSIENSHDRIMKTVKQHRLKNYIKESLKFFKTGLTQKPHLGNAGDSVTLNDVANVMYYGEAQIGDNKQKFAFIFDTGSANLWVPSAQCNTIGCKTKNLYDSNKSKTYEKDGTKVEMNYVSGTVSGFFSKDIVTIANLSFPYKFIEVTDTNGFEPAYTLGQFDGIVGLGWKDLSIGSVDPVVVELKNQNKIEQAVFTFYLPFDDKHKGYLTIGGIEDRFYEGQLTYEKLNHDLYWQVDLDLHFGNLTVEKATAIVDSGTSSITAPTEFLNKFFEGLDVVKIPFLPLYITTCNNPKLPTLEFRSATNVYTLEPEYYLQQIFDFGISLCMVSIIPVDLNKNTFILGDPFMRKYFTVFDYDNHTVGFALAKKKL

| SMILES | Ki (Cathepsin D [1]) [nM] | Ki (Plasmepsin I) [nM] | Ki (Plasmepsin II) [nM] | inhibition at 5 µM (Plasmodium falciparum [2]) [%] | Ki (Cathepsin D [3]) [nM] | inhibition at 5 µM (Plasmodium falciparum [4]) [%] |
| --- | --- | --- | --- | --- | --- | --- |
| Cc1noc(C)c1/C=C/CO[C@@H](C(=O)N[C@H]1c2ccccc2C[C@H]1O)[C@H](O)[C@@H](O)[C@@H](OC/C=C/c1c(C)noc1C)C(=O)N[C@H]1c2ccccc2C[C@H]1O | > 2000 | 23 | 181 | – | – | – |
| CNC(=O)[C@@H](NC(=O)[C@H](OCc1ccccc1)[C@H](O)[C@@H](O)[C@@H](OCc1ccccc1)C(=O)N[C@H](C(=O)NC)C(C)C)C(C)C | – | – | 3800 | – | – | – |
| O=C(N[C@H]1c2ccccc2C[C@H]1O)[C@H](OC/C=C/c1ccsc1)[C@H](O)[C@@H](O)[C@@H](OC/C=C/c1ccsc1)C(=O)N[C@H]1c2ccccc2C[C@H]1O | > 2000 | 1.3 | 15 | – | – | – |
| O=C(N[C@H]1c2ccccc2C[C@H]1O)[C@H](OC/C=C/c1ccc(F)cc1)[C@H](O)[C@@H](O)[C@@H](OC/C=C/c1ccc(F)cc1)C(=O)N[C@H]1c2ccccc2C[C@H]1O | > 2000 | 2.5 | 59 | – | – | – |
| COC(=O)/C=C/C=C/CO[C@@H](C(=O)N[C@H]1c2ccccc2C[C@H]1O)[C@H](O)[C@@H](O)[C@@H](OC/C=C/C=C/C(=O)OC)C(=O)N[C@H]1c2ccccc2C[C@H]1O | > 2000 | 3.7 | 8.9 | 51 | – | – |
| CC(=O)c1ccc(/C=C/CO[C@@H](C(=O)N[C@H]2c3ccccc3C[C@H]2O)[C@H](O)[C@@H](O)[C@@H](OC/C=C/c2ccc(C(C)=O)cc2)C(=O)N[C@H]2c3ccccc3C[C@H]2O)cc1 | > 2000 | 0.8 | 6 | 78 | – | – |
| O=C(N[C@H]1c2ccccc2C[C@H]1O)[C@H](OC/C=C/C=C/c1ccccc1)[C@H](O)[C@@H](O)[C@@H](OC/C=C/C=C/c1ccccc1)C(=O)N[C@H]1c2ccccc2C[C@H]1O | > 2000 | 4.4 | 15 | – | – | – |
| C#C/C=C/CO[C@@H](C(=O)N[C@H]1c2ccccc2C[C@H]1O)[C@H](O)[C@@H](O)[C@@H](OC/C=C/C#C)C(=O)N[C@H]1c2ccccc2C[C@H]1O | > 2000 | 32 | 37 | – | – | – |
| C=CCO[C@@H](CN[C@H]1c2ccccc2C[C@H]1O)[C@H](O)[C@@H](O)[C@@H](OCC=C)C(=O)N[C@H]1c2ccccc2C[C@H]1O | – | > 1500 | > 2500 | 50 | > 2000 | – |
| C[Si](C)(C)C#C/C=C/CO[C@@H](C(=O)N[C@H]1c2ccccc2C[C@H]1O)[C@H](O)[C@@H](O)[C@@H](OC/C=C/C#C[Si](C)(C)C)C(=O)N[C@H]1c2ccccc2C[C@H]1O | > 2000 | 37 | 130 | – | – | – |
| O=C(N[C@H]1c2ccccc2C[C@H]1O)[C@H](OC/C=C/Br)[C@H](O)[C@@H](O)[C@@H](OC/C=C/Br)C(=O)N[C@H]1c2ccccc2C[C@H]1O | > 2000 | 27 | 47 | – | – | – |
| Cc1ccc(/C=C/CO[C@@H](C(=O)N[C@H]2c3ccccc3C[C@H]2O)[C@H](O)[C@@H](O)[C@@H](OC/C=C/c2ccc(C)cc2)C(=O)N[C@H]2c3ccccc3C[C@H]2O)cc1 | > 2000 | 5.8 | 129 | – | – | – |
| O=C(N[C@H]1c2ccccc2C[C@H]1O)[C@H](OC/C=C/c1ccccc1)[C@H](O)[C@@H](O)[C@@H](OC/C=C/c1ccccc1)C(=O)N[C@H]1c2ccccc2C[C@H]1O | > 2000 | 1.4 | 29 | – | – | – |
| O=C(N[C@H]1c2ccccc2C[C@H]1O)[C@H](OC/C=C/c1ccc2c(c1)OCO2)[C@H](O)[C@@H](O)[C@@H](OC/C=C/c1ccc2c(c1)OCO2)C(=O)N[C@H]1c2ccccc2C[C@H]1O | > 2000 | 0.5 | 14 | 61 | – | – |
| C=CCO[C@@H](C(=O)N[C@H]1c2ccccc2C[C@H]1O)[C@H](O)[C@@H](O)[C@@H](OCC=C)C(=O)N[C@H]1c2ccccc2C[C@H]1O | > 2000 | 163 | 96 | 0 | – | – |
| C=CCO[C@@H](C(=O)N[C@H](C(=O)NC)C(C)C)[C@H](O)[C@@H](O)[C@@H](OCC=C)C(=O)N[C@H](C(=O)NC)C(C)C | – | – | 4100 | – | – | – |
| O=C(N[C@H]1c2ccccc2C[C@H]1O)[C@H](OCc1ccccc1)[C@H](O)[C@@H](O)[C@@H](OCc1ccccc1)C(=O)N[C@H]1c2ccccc2C[C@H]1O | > 2000 | 25 | 85 | – | – | – |
| O=C(N[C@H]1c2ccccc2C[C@H]1O)[C@H](OC/C=C/C#Cc1ccccc1)[C@H](O)[C@@H](O)[C@@H](OC/C=C/C#Cc1ccccc1)C(=O)N[C@H]1c2ccccc2C[C@H]1O | > 2000 | 7.2 | 41 | – | – | – |
| COc1ncc(/C=C/CO[C@@H](C(=O)N[C@H]2c3ccccc3C[C@H]2O)[C@H](O)[C@@H](O)[C@@H](OC/C=C/c2cnc(OC)nc2OC)C(=O)N[C@H]2c3ccccc3C[C@H]2O)c(OC)n1 | > 2000 | 8.4 | 13 | 2 | – | – |
| CC(C)[C@H](NC(=O)CCc1c[nH]c2ccccc12)C(=O)N[C@@H](Cc1ccccc1)[C@@H](O)CN[C@@H](Cc1ccc(-c2ccccc2)cc1)C(N)=O | 30 | 2.6 | 11 | – | – | 56 |
